Tests used:
Klebsiella aerogenes [1] = experiment: Mean lysis diameter was measured against Enterobacter aerogenes EA289 with D121A mutation by standard disk diffusion method on MH agar; assay type: functional
Procedure, shortened: (§1)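 Porin-deficient, β-lactamase-producing Enterobacter aerogenes EA289 carrying plasmid-borne wild-type OmpF, D113A or D121A. Grown in LB at 37 °C with gentle shaking, with kanamycin (50 µg/mL) or IPTG (1 mM); porin expression checked. Disk diffusion: 3 mL MH broth culture (10^7 bacteria/mL) spread on MH agar, antibiotic disks applied, inhibition diameter (mm) after 24 h at 37 °C. Mean of 3–5 experiments, versus the wild-type OmpF strain.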

Klebsiella aerogenes [2] = experiment: Mean lysis diameter of wild type Enterobacter aerogenes EA289 with OmpF by standard disk diffusion method on MH agar; assay type: functional
Procedure, shortened: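 EA289 is transformed with a plasmid encoding wild-type OmpF and grown in LB at 37 °C with gentle shaking, with kanamycin (50 µg/mL) or IPTG (1 mM) as needed to keep the plasmid. OmpF expression level is checked. For the disk diffusion test, MH broth culture (10^7 bacteria/mL) is spread on MH agar with antibiotic disks. Zone diameter (mm) is read after 24 h at 37 °C, mean of 3–5 experiments.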

Klebsiella aerogenes [3] = experiment: Mean lysis diameter of porin deficient Enterobacter aerogenes EA289 by standard disk diffusion method on MH agar; assay type: functional
Procedure, shortened: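 Porin-deficient, β-lactamase-expressing E. aerogenes EA289 is grown in Luria Bertani broth at 37 °C with gentle shaking. An MH broth culture at 10^7 bacteria/mL is spread on MH agar and antibiotic-loaded disks are applied. The inhibition diameter (mm) around each disk is read after 24 h at 37 °C, averaged over three to five experiments.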

Escherichia coli [4] = experiment: Bacterial susceptibility induced by D113 mutation in Escherichia coli OmpF; assay type: functional, organism-based; procedure, shortened: as §1
Klebsiella aerogenes [5] = experiment: Mean lysis diameter of Enterobacter aerogenes EA289 with D113A mutation by standard disk diffusion method on MH agar; assay type: functional; procedure, shortened: as §1
Escherichia coli [6] = experiment: Bacterial susceptibility induced by D121 mutation in Escherichia coli OmpF; assay type: functional, organism-based; procedure, shortened: as §1

Row | Structure (SMILES) | Lysis diameter (Klebsiella aerogenes [1]) [mm] | Lysis diameter (Klebsiella aerogenes [2]) [mm] | Lysis diameter (Klebsiella aerogenes [3]) [mm] | Susceptibility (Escherichia coli [4]) | Lysis diameter (Klebsiella aerogenes [5]) [mm] | Susceptibility (Escherichia coli [6])
1 | CO/N=C(\C(=O)N[C@@H]1C(=O)N2C(C(=O)[O-])=C(C[N+]3(C)CCCC3)CS[C@H]12)c1csc(N)n1 [CEFEPIME] | 29 | 27 | 19 | +/- | 30 | +/-
2 | CC(C)(O/N=C(\C(=O)N[C@@H]1C(=O)N2C(C(=O)[O-])=C(C[n+]3ccccc3)CS[C@H]12)c1csc(N)n1)C(=O)O [CEFTAZIDIME] | 15 | 11 | 8 |  | 20 | 
3 | CO/N=C(\C(=O)N[C@@H]1C(=O)N2C(C(=O)O)=C(COC(C)=O)CS[C@H]12)c1csc(N)n1 [CEFOTAXIME] | 18 | 17 | 15 |  | 23 | 
4 | CO/N=C(\C(=O)N[C@@H]1C(=O)N2C(C(=O)[O-])=C(C[n+]3cccc4c3CCC4)CS[C@H]12)c1csc(N)n1 [CEFPIROME] | 31 | 26 | 19 |  | 31 | 
5 | CC1(C)S[C@@H]2[C@H](NC(=O)[C@H](N)c3ccccc3)C(=O)N2[C@H]1C(=O)O [AMPICILLIN] | 7 | 6 | 6 |  | 16 | 
6 | CO[C@@]1(NC(=O)Cc2cccs2)C(=O)N2C(C(=O)O)=C(COC(N)=O)CS[C@@H]21 [CEFOXITIN] | 12 | 7 | 6 |  | 16 | 

— ChEMBL document CHEMBL1142697, “Beta-lactam screening by specific residues of the OmpF eyelet” (2005)
